≈ marks a conversion by molar mass, not a printed value.
How the values were obtained:
Assay type in all cases: functional
Staphylococcus aureus [1] = test: Antibacterial activity against quinolone-resistant Staphylococcus aureus CCARM 3505 after 24 hrs by microtiter ELISA; conditions: CCARM 3505, 24 h
Method in brief: (§1)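 Broth microdilution MIC. Bacteria grown to mid-log phase in Mueller-Hinton broth, diluted 1000-fold, and inoculated at 10^5 CFU/mL. Compounds in DMSO (final ≤0.05%) were given as two-fold serial dilutions, final 64-0.25 µg/mL. Plates were incubated 24 h at 37 °C and growth read at 650 nm. MIC is the lowest concentration giving complete growth inhibition. Three independent experiments; oxacillin and norfloxacin served as positive controls.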

Escherichia coli = test: Antibacterial activity against Escherichia coli KCTC 1924 after 24 hrs by microtiter ELISA; conditions: KCTC 1924, 24 h
Method in brief: (§2)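 Two-fold serial broth dilution in Mueller-Hinton broth, final 64-0.25 µg/mL; compounds in DMSO (final ≤0.05%). Mid-log cultures diluted 1000-fold, inoculum 10^5 CFU/mL; oxacillin and norfloxacin as positive controls. After 24 h at 37 °C, growth read at 650 nm on a microtiter ELISA reader; MIC = lowest level giving complete growth inhibition. Run three times.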

Staphylococcus aureus [2] = test: Antibacterial activity against methicillin-resistant Staphylococcus aureus CCARM 3167 after 24 hrs by microtiter ELISA; conditions: CCARM 3167, 24 h; method in brief: as §1
Candida albicans = test: Antifungal activity against Candida albicans 7535 after 24 hrs by microtiter ELISA; conditions: Candida albicans, 7535, 24 h; method in brief: as §2
Staphylococcus aureus [3] = test: Antibacterial activity against quinolone-resistant Staphylococcus aureus CCARM 3519 after 24 hrs by microtiter ELISA; conditions: CCARM 3519, 24 h; method in brief: as §1
Staphylococcus aureus [4] = test: Antibacterial activity against Staphylococcus aureus RN4220 after 24 hrs by microtiter ELISA; conditions: RN4220, 24 h; method in brief: as §1
Staphylococcus aureus [5] = test: Antibacterial activity against methicillin-resistant Staphylococcus aureus CCARM 3506 after 24 hrs by microtiter ELISA; conditions: CCARM 3506, 24 h; method in brief: as §1
Streptococcus mutans = test: Antibacterial activity against Streptococcus mutans 3289 after 24 hrs by microtiter ELISA; conditions: Streptococcus mutans, 3289, 24 h; method in brief: as §2

NC1=NC(c2cn(-c3ccc([N+](=O)[O-])cc3[N+](=O)[O-])nc2-c2ccccc2F)N=C(N2CCOCC2)N1 (configuration not stated)
MIC (Staphylococcus aureus [1]): 64 µg/mL (≈ 126 µM) | MIC (Escherichia coli): 64 µg/mL (≈ 126 µM) | MIC (Staphylococcus aureus [2]): 64 µg/mL (≈ 126 µM) | MIC (Candida albicans): 64 µg/mL (≈ 126 µM) | MIC (Staphylococcus aureus [3]): 64 µg/mL (≈ 126 µM) | MIC (Staphylococcus aureus [4]): 64 µg/mL (≈ 126 µM) | MIC (Staphylococcus aureus [5]): 32 µg/mL (≈ 62.8 µM) | MIC (Streptococcus mutans): > 64 µg/mL

Cc1ccc(-c2nn(-c3ccccc3)cc2C2N=C(N)NC(N(C)C)=N2)cc1 (configuration not stated)
MIC (Staphylococcus aureus [1]): 64 µg/mL (≈ 171 µM) | MIC (Escherichia coli): 32 µg/mL (≈ 85.7 µM) | MIC (Staphylococcus aureus [2]): 16 µg/mL (≈ 42.8 µM) | MIC (Candida albicans): 32 µg/mL (≈ 85.7 µM) | MIC (Staphylococcus aureus [3]): 64 µg/mL (≈ 171 µM) | MIC (Staphylococcus aureus [4]): 32 µg/mL (≈ 85.7 µM) | MIC (Staphylococcus aureus [5]): 32 µg/mL (≈ 85.7 µM) | MIC (Streptococcus mutans): 64 µg/mL (≈ 171 µM)

COc1cccc(-c2nn(-c3ccc([N+](=O)[O-])cc3[N+](=O)[O-])cc2C2N=C(N)NC(N(C)C)=N2)c1 (configuration not stated)
MIC (Staphylococcus aureus [1]): 64 µg/mL (≈ 133 µM) | MIC (Escherichia coli): 32 µg/mL (≈ 66.7 µM) | MIC (Staphylococcus aureus [2]): 32 µg/mL (≈ 66.7 µM) | MIC (Candida albicans): 32 µg/mL (≈ 66.7 µM) | MIC (Staphylococcus aureus [3]): 64 µg/mL (≈ 133 µM) | MIC (Staphylococcus aureus [4]): 32 µg/mL (≈ 66.7 µM) | MIC (Staphylococcus aureus [5]): 32 µg/mL (≈ 66.7 µM) | MIC (Streptococcus mutans): 64 µg/mL (≈ 133 µM)

Cc1ccc(-c2nn(-c3ccc([N+](=O)[O-])cc3[N+](=O)[O-])cc2C2N=C(N)NC(N(C)C)=N2)cc1 (configuration not stated)
MIC (Staphylococcus aureus [1]): 8 µg/mL (≈ 17.3 µM) | MIC (Escherichia coli): 16 µg/mL (≈ 34.5 µM) | MIC (Staphylococcus aureus [2]): 8 µg/mL (≈ 17.3 µM) | MIC (Candida albicans): 64 µg/mL (≈ 138 µM) | MIC (Staphylococcus aureus [3]): 16 µg/mL (≈ 34.5 µM) | MIC (Staphylococcus aureus [4]): 16 µg/mL (≈ 34.5 µM) | MIC (Staphylococcus aureus [5]): 8 µg/mL (≈ 17.3 µM) | MIC (Streptococcus mutans): 16 µg/mL (≈ 34.5 µM)

CCn1cc(C(=O)O)c(=O)c2cc(F)c(N3CCNCC3)cc21 [NORFLOXACIN]
MIC (Staphylococcus aureus [1]): > 64 µg/mL | MIC (Staphylococcus aureus [2]): 8 µg/mL (≈ 25.1 µM) | MIC (Staphylococcus aureus [3]): > 64 µg/mL | MIC (Staphylococcus aureus [5]): 4 µg/mL (≈ 12.5 µM)

CCC(C)n1ncn(-c2ccc(N3CCN(c4ccc(OCC5COC(Cn6cncn6)(c6ccc(Cl)cc6Cl)O5)cc4)CC3)cc2)c1=O (configuration not stated) [ITRACONAZOLE]
MIC (Candida albicans): 0.6 µg/mL (≈ 0.85 µM)

COc1c(N2CCNC(C)C2)c(F)cc2c(=O)c(C(=O)O)cn(C3CC3)c12 (configuration not stated) [GATIFLOXACIN]
MIC (Staphylococcus aureus [1]): 8 µg/mL (≈ 21.3 µM) | MIC (Escherichia coli): 2 µg/mL (≈ 5.33 µM) | MIC (Staphylococcus aureus [2]): 2 µg/mL (≈ 5.33 µM) | MIC (Staphylococcus aureus [3]): 4 µg/mL (≈ 10.7 µM) | MIC (Staphylococcus aureus [4]): 0.25 µg/mL (≈ 0.666 µM) | MIC (Staphylococcus aureus [5]): 2 µg/mL (≈ 5.33 µM) | MIC (Streptococcus mutans): 0.25 µg/mL (≈ 0.666 µM)

NC1=NC(c2cn(-c3ccccc3)nc2-c2ccc(Br)cc2)N=C(N2CCOCC2)N1 (configuration not stated)
MIC (Staphylococcus aureus [1]): 16 µg/mL (≈ 33.3 µM) | MIC (Escherichia coli): 16 µg/mL (≈ 33.3 µM) | MIC (Staphylococcus aureus [2]): 8 µg/mL (≈ 16.7 µM) | MIC (Candida albicans): 16 µg/mL (≈ 33.3 µM) | MIC (Staphylococcus aureus [3]): 8 µg/mL (≈ 16.7 µM) | MIC (Staphylococcus aureus [4]): 8 µg/mL (≈ 16.7 µM) | MIC (Staphylococcus aureus [5]): 4 µg/mL (≈ 8.33 µM) | MIC (Streptococcus mutans): 32 µg/mL (≈ 66.6 µM)

CN(C)C1=NC(c2cn(-c3ccccc3)nc2-c2ccccc2)N=C(N)N1 (configuration not stated)
MIC (Staphylococcus aureus [1]): 32 µg/mL (≈ 89 µM) | MIC (Escherichia coli): 64 µg/mL (≈ 178 µM) | MIC (Staphylococcus aureus [2]): 32 µg/mL (≈ 89 µM) | MIC (Candida albicans): > 64 µg/mL | MIC (Staphylococcus aureus [3]): 64 µg/mL (≈ 178 µM) | MIC (Staphylococcus aureus [4]): 32 µg/mL (≈ 89 µM) | MIC (Staphylococcus aureus [5]): 32 µg/mL (≈ 89 µM) | MIC (Streptococcus mutans): > 64 µg/mL

COc1c(N2C[C@@H]3CCCN[C@@H]3C2)c(F)cc2c(=O)c(C(=O)O)cn(C3CC3)c12 [MOXIFLOXACIN]
MIC (Staphylococcus aureus [3]): 4 µg/mL (≈ 9.96 µM) | MIC (Staphylococcus aureus [4]): 0.25 µg/mL (≈ 0.623 µM) | MIC (Streptococcus mutans): 0.25 µg/mL (≈ 0.623 µM)

NC1=NC(c2cn(-c3ccc([N+](=O)[O-])cc3[N+](=O)[O-])nc2-c2ccc(Cl)cc2Cl)N=C(N2CCOCC2)N1 (configuration not stated)
MIC (Staphylococcus aureus [1]): 8 µg/mL (≈ 14.3 µM) | MIC (Escherichia coli): 8 µg/mL (≈ 14.3 µM) | MIC (Staphylococcus aureus [2]): 8 µg/mL (≈ 14.3 µM) | MIC (Candida albicans): 8 µg/mL (≈ 14.3 µM) | MIC (Staphylococcus aureus [3]): 16 µg/mL (≈ 28.6 µM) | MIC (Staphylococcus aureus [4]): 16 µg/mL (≈ 28.6 µM) | MIC (Staphylococcus aureus [5]): 8 µg/mL (≈ 14.3 µM) | MIC (Streptococcus mutans): 16 µg/mL (≈ 28.6 µM)

CN(C)C1=NC(c2cn(-c3ccc([N+](=O)[O-])cc3[N+](=O)[O-])nc2-c2ccc(F)cc2)N=C(N)N1 (configuration not stated)
MIC (Staphylococcus aureus [1]): 64 µg/mL (≈ 137 µM) | MIC (Escherichia coli): 32 µg/mL (≈ 68.5 µM) | MIC (Staphylococcus aureus [2]): 32 µg/mL (≈ 68.5 µM) | MIC (Candida albicans): 32 µg/mL (≈ 68.5 µM) | MIC (Staphylococcus aureus [3]): 64 µg/mL (≈ 137 µM) | MIC (Staphylococcus aureus [4]): 32 µg/mL (≈ 68.5 µM) | MIC (Staphylococcus aureus [5]): 32 µg/mL (≈ 68.5 µM) | MIC (Streptococcus mutans): 32 µg/mL (≈ 68.5 µM)

Cc1ccc(-c2nn(-c3ccccc3)cc2C2N=C(N)NC(N3CCOCC3)=N2)cc1 (configuration not stated)
MIC (Staphylococcus aureus [1]): 64 µg/mL (≈ 154 µM) | MIC (Escherichia coli): 64 µg/mL (≈ 154 µM) | MIC (Staphylococcus aureus [2]): 32 µg/mL (≈ 77 µM) | MIC (Candida albicans): 64 µg/mL (≈ 154 µM) | MIC (Staphylococcus aureus [3]): 64 µg/mL (≈ 154 µM) | MIC (Staphylococcus aureus [4]): 64 µg/mL (≈ 154 µM) | MIC (Staphylococcus aureus [5]): 32 µg/mL (≈ 77 µM) | MIC (Streptococcus mutans): 64 µg/mL (≈ 154 µM)

— ChEMBL document CHEMBL4316612, “Synthesis of novel dihydrotriazine derivatives bearing 1,3-diaryl pyrazole moieties as potential antibacterial agents” (Bioorg Med Chem Lett, 2019)
